Active and inactive are the calls of the source. The rule behind the calls is not given here.

For eight molecules, IC50 and Activity results are on record in ChEMBL document CHEMBL4725452, “Targeted Covalent Inhibition of Plasmodium FK506 Binding Protein 35” (ACS Med Chem Lett, 2020).

In data set [1] the test system is Plasmodium falciparum. The experiment in a line: Antiplasmodial activity against blood stage of Plasmodium falciparum 3D7 assessed as parasite growth inhibition. The class given is functional, organism-based.
Data set [2] addresses Peptidyl-prolyl cis-trans isomerase FKBP1A (Homo sapiens, UniProt P62942). The experiment in a line: Binding affinity to N-terminal 6His-SUMO-tagged human full length FKBP12 expressed in Escherichia coli BL21 (DE3) cells assessed as change in melting temperature at 40 uM by differential scanning […] analysis. An outline of the steps: (§1)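 Differential scanning calorimetry. Purified protein (6His-SUMO tag removed) dialyzed into 25 mM HEPES pH 7.8, 150 mM NaCl. Protein at 0.4 mg/mL (6-9 uM), with or without compound at 40 µM, 2% DMSO (v/v). Scanned 25-90 °C, reference scans subtracted. Tm taken as midpoint of the heat capacity curve.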

In data set [3] the test system is Plasmodium falciparum. Description: Covalent binding affinity to N-terminal 6His-SUMO-tagged Plasmodium falciparum FKBP35 binding domain (FBD35) (Q5-A128) expressed in Escherichia coli BL21 (DE3) cells assessed as binding at C106 position by mass spectrometry. The method, boiled down:
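Protein-compound reaction mixture saved in parallel with DSC. Denatured in urea/NaCl in 50 mM Tris pH 8.0, reduced with TCEP at 37 °C for 60 min, free thiols alkylated with iodoacetamide at RT in the dark for 30 min. Digested with chymotrypsin (1:100 molar) overnight at 37 °C, quenched with formic acid. Peptides resolved on C18 UPLC at 45 °C and analyzed by Q Exactive HF MS.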

Data set [4] has as its system Plasmodium falciparum. The experiment in a line: Binding affinity to N-terminal 6His-SUMO-tagged Plasmodium falciparum FKBP35 binding domain (FBD35) (Q5-A128) expressed in Escherichia coli BL21 (DE3) cells assessed as change in melting temperature at 40 uM by differential scanning […] analysis. An outline of the steps: as §1
Data set [5] has as its system Plasmodium falciparum. The experiment in a line: Antiplasmodial activity against blood stage of Plasmodium falciparum NF54 assessed as parasite growth inhibition.
Data set [6] is described as follows: Displacement of fluorescent tracer Rap-Gly-BDP from nanoluciferse-tagged Plasmodium falciparum FKBP35 expressed in HEK293T cells incubated for 2 hrs by NanoBRET assay. The class given is cell-based. Conditions: HEK-293T. The method, boiled down: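 HEK293T cells stably expressing N-terminal NanoLuc-FKBP35 (lentiviral, puromycin-selected) plated at 0.2 x 10^6 cells/mL in Opti-MEM and incubated overnight at 37°C, 5% CO2. Rap-Gly-BDP tracer added to 1 µM for 10 min, then test compounds at varying concentrations for 2 h at 37°C. Nano-Glo substrate plus extracellular NanoLuc inhibitor added and read immediately. BRET ratio corrected against no-tracer control.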
In general terms: In BRET a luciferase serves as donor, and the signal depends on an acceptor being close.

Chain of Peptidyl-prolyl cis-trans isomerase FKBP1A (P62942 whole entry): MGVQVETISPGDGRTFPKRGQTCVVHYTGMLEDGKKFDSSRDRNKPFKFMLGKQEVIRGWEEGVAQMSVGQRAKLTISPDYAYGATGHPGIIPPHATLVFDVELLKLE

`O=C(NNC(=O)C12CC3CC(CC(C3)C1)C2)c1ccncc1`: in the data set with Plasmodium falciparum [1], the IC50 stood at 250 nM.
`C=CC(=O)NCc1ccccc1NC(=O)CSc1nc2cccnc2[nH]1`: the Activity entry in data set [2] was “Not Active”. In addition, the outcome in the data set with Plasmodium falciparum [3] was Active. Also, in the data set with Plasmodium falciparum [4], the result was inactive.
In the case of `CCC(=O)NCc1ccccc1NC(=O)CSc1nc2cccnc2[nH]1`, in data set [2], the Activity result is recorded as “Not Active”. In addition, the result in the data set on Plasmodium falciparum [4] was inactive.
For `CC[C@H]1CN(Cc2ccccn2)C(=O)C2CCCC1N2S(=O)(=O)c1cc(Cl)cc(Cl)c1` (some centres undefined), in the data set with Plasmodium falciparum [5], the IC50 is 2300 nM.
Same read-out and setting: as for `C=CC[C@@H]1/C=C(\C)C[C@H](C)C[C@H](OC)[C@H]2O[C@@](O)(C(=O)C(=O)N3CCCC[C@H]3C(=O)O[C@H](/C(C)=C/[C@@H]3CC[C@@H](O)[C@H](OC)C3)[C@H](C)[C@@H](O)CC1=O)[C@H](C)C[C@@H]2OC` [TACROLIMUS ANHYDROUS], the figure is 1900 nM.
With `CCc1ccccc1NC(=O)CSc1nc2cccnc2[nH]1`, the IC50 with Plasmodium falciparum [1] is 235 nM.
With `CO[C@H]1C[C@@H]2CC[C@@H](C)[C@@](O)(O2)C(=O)C(=O)N2CCCC[C@H]2C(=O)O[C@H]([C@H](C)C[C@@H]2CC[C@@H](O)[C@H](OC)C2)CC(=O)[C@H](C)/C=C(\C)[C@@H](O)[C@@H](OC)C(=O)[C@H](C)C[C@H](C)/C=C/C=C/C=C/1C` [SIROLIMUS], the IC50 in data set [6] was determined as 34 nM; with Plasmodium falciparum [5], 2600 nM.
`C=CC(=O)NCc1ccc(NC(=O)CSc2nc3cccnc3[nH]2)cc1`: the Activity result in data set [2] is given as “Not Active”. Also, the outcome in the data set on Plasmodium falciparum [3] was Active. Also, the outcome in the data set with Plasmodium falciparum [4] was inactive.

The IC50 is the concentration that inhibits the measured activity by half.
